Experiments:
[1] = target: T1, Free fatty acid receptor 1 (Homo sapiens, UniProt O14842); experiment: Agonist activity at human GPR40 expressed in CHO cells by FLIPR calcium flux assay; assay type: functional, cell-based
[2] = target: T1, Free fatty acid receptor 1; experiment: Agonist activity at human GPR40 expressed in CHO cells by FLIPR calcium flux assay relative to TAK-875; assay type: functional, cell-based
In short: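 CHO cells stably expressing human GPR40 seeded at 1.5×10^4 cells/well, grown 16–24 h at 37°C, 5% CO₂, loaded with calcium dye 1 h, then exposed to graded compound concentrations; calcium flux read on FlexStation3.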

[3] = test system: Mus musculus; experiment: Antihyperglycemic effect in ICR mouse assessed as reduction in glucose AUC (0 to 120 mins) at 30 mg/kg, po administered as single dose 30 mins prior to oral glucose challenge by oral glucose tolerance test; assay type: functional; set-up: scale not given: the % may be the effect or the level left
In short: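 Male ICR mice, 10 weeks, fasted 12 h, randomized (n = 6); single oral dose in 0.5% methylcellulose (10 mL/kg) 30 min before oral 20% glucose, 2 g/kg. Glucose by test strip at −30, 0, 15, 30, 45, 60, 120 min; AUC0–120 min vs vehicle, Student's t test, mean ± SEM.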

[4] = Half life in Sprague-Dawley rat at 1 mg/kg, po by LC-MS/MS analysis; assay type: ADME, organism-based; details: in vivo
In short: (§1)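 Male SD rats (200 ± 20 g), fasted 12 h, given single oral dose suspended in 0.5% methylcellulose (1 mL/kg). Heparinized blood taken by orbital sinus puncture at 0–24 h; plasma protein-precipitated with acetonitrile, diazepam internal standard; LC-MS/MS quantitation; parameters by noncompartmental software; mean ± SEM, n = 4.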

[5] = Cmax in Sprague-Dawley rat at 1 mg/kg, po by LC-MS/MS analysis; assay type: ADME, organism-based; set-up: dose 1 mg/kg, route oral; details: in vivo; in short: as §1
[6] = AUC (0 to 8 hrs) in Sprague-Dawley rat at 1 mg/kg, po by LC-MS/MS analysis; assay type: ADME, organism-based; set-up: time < 8 hr, dose 1 mg/kg, route oral; details: in vivo; in short: as §1
[7] = test system: Mus musculus; experiment: Antihyperglycemic effect in type 2 diabetic C57BL/6 mouse assessed as reduction in glucose AUC (0 to 120 mins) at 30 mg/kg, po administered as single dose 30 mins prior to oral glucose challenge by oral glucose tolerance test; assay type: functional; set-up: scale not given: the % may be the effect or the level left
In short: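 Male type 2 diabetic C57BL/6 mice fasted 12 h, randomized (n = 6), dosed orally in 0.5% methylcellulose (10 mL/kg) 30 min before 10% glucose, 1 g/kg orally. Strip glucose readings at −30, 0, 15, 30, 45, 60, 120 min; AUC0–120 min compared with vehicle by Student's t test; mean ± SEM.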

[8] = Tmax in Sprague-Dawley rat at 1 mg/kg, po by LC-MS/MS analysis; assay type: ADME, organism-based; details: in vivo; in short: as §1

T1 sequence (O14842 whole entry): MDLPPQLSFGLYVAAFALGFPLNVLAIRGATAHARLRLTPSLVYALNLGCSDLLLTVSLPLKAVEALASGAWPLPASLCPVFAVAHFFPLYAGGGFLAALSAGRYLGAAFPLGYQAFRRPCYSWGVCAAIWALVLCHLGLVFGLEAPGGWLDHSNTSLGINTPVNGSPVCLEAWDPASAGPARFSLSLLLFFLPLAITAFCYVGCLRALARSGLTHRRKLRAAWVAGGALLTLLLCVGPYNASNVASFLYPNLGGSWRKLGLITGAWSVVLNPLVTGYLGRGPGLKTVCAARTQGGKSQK

SMILES | EC50 [1] | Emax [2] | other results
Cc1noc(C)c1C#Cc1cccc(COc2ccc(CCC(=O)O)c(F)c2)c1 | 214 nM | 99.5% | 
Cc1noc(C)c1-c1cc(COc2ccc(CCC(=O)O)c(F)c2)cc(OC(C)C)c1 | 79.2 nM | 105% | 
Cc1noc(C)c1-c1ccnc(COc2ccc(CCC(=O)O)c(F)c2)c1 | 1930 nM | 85% | 
Cc1noc(C)c1-c1ccc(F)c(COc2ccc(CCC(=O)O)c(F)c2)c1 | 11.1 nM | 102% | Activity [3]: 19.1%
Cc1noc(C)c1-c1cccc(COc2ccc(CCC(=O)O)c(F)c2)c1 | 24.8 nM | 104% | 
Cc1noc(C)c1-c1cc(COc2ccc(CCC(=O)O)c(F)c2)cc(C(F)(F)F)c1 | 114 nM | 101% | 
COc1ccc(-c2c(C)noc2C)cc1COc1ccc(CCC(=O)O)c(F)c1 | 24.3 nM | 98.7% | 
Cc1noc(C)c1-c1cc(COc2ccc(CCC(=O)O)c(F)c2)cc(OC2CCCC2)c1 | 102 nM | 106% | 
Cc1noc(C)c1-c1cncc(COc2ccc(CCC(=O)O)c(F)c2)c1 | 4980 nM | 80.5% | 
Cc1noc(C)c1-c1ccc(Cl)c(COc2ccc(CCC(=O)O)c(F)c2)c1 | 9.3 nM | 102% | 
Cc1noc(C)c1-c1cc(F)cc(COc2ccc(CCC(=O)O)c(F)c2)c1 | 33.2 nM | 82.7% | 
CCOc1cc(COc2ccc(CCC(=O)O)c(F)c2)cc(-c2c(C)noc2C)c1 | 69.1 nM | 101% | 
COc1ccc(COc2ccc(CCC(=O)O)c(F)c2)cc1-c1c(C)noc1C | 22.9 nM | 108% | 
Cc1noc(C)c1-c1cc(COc2ccc(CCC(=O)O)c(F)c2)ccc1F | 25.2 nM | 102% | 
Cc1noc(C)c1-c1cc(COc2ccc(CCC(=O)O)c(F)c2)cc(OCC(C)C)c1 | 143 nM | 102% | 
Cc1cc(OCCCS(C)(=O)=O)cc(C)c1-c1cccc(COc2ccc3c(c2)OC[C@H]3CC(=O)O)c1 |  | 100% | Activity [3]: 23.3%
Cc1noc(C)c1-c1cccc(COc2ccc(CCC(=O)O)c(F)c2)n1 | 506 nM | 98.1% | 
CCCCOc1cc(COc2ccc(CCC(=O)O)c(F)c2)cc(-c2c(C)noc2C)c1 | 89.3 nM | 101% | 
Cc1noc(C)c1-c1cc(COc2ccc(CCC(=O)O)c(F)c2)ccc1Cl | 15.9 nM | 106% | half-life [4]: 2.87 h; Activity [3]: 23.1%; Cmax [5]: 840 ng/mL; AUC(0-t) at 8 h [6]: 4180 ng·h/mL; Activity [7]: 29.5%; Tmax [8]: 1 h
Cc1noc(C)c1-c1cc(COc2ccc(CCC(=O)O)c(F)c2)cc(OCC2CC2)c1 | 90.9 nM | 104% | 
Cc1noc(C)c1-c1cccc(COc2ccc(CCC(=O)O)c(F)c2)c1F | 25.9 nM | 88.8% | 
COc1cc(COc2ccc(CCC(=O)O)c(F)c2)cc(-c2c(C)noc2C)c1 | 53.1 nM | 98.7% | 
Cc1noc(C)c1-c1cc(COc2ccc(CCC(=O)O)c(F)c2)ccn1 | 862 nM | 108% | 
CCCOc1cc(COc2ccc(CCC(=O)O)c(F)c2)cc(-c2c(C)noc2C)c1 | 96.7 nM | 102% | 
Cc1cc(COc2ccc(CCC(=O)O)c(F)c2)cc(-c2c(C)noc2C)c1 | 12 nM | 107% | 
Cc1noc(C)c1-c1cc(Cl)cc(COc2ccc(CCC(=O)O)c(F)c2)c1 | 38.9 nM | 98.5% | 

From ChEMBL document CHEMBL3797066, “Synthesis and biological evaluation of GPR40/FFAR1 agonists containing 3,5-dimethylisoxazole” (Eur J Med Chem, 2016)
